Results from ChEMBL document CHEMBL1126562, “(1-Butyl-4-piperidinyl)methyl 8-amino-7-chloro-1,4-benzodioxane-5-carboxylate hydrochloride: a highly potent and selective 5-HT4 receptor antagonist derived from metoclopramide” (J Med Chem, 1993).
Each block holds one molecule with its values, some of them ahead of it.

What was measured:
[1] = molecular target: 5-hydroxytryptamine receptor 4 (Cavia porcellus, UniProt O70528); experiment: Inhibition of 5-HT-evoked 5-HT4 receptor-mediated contractions in the guinea pig distal colon longitudinal muscle myenteric plexus (LMMP); type: functional
[2] = molecular target: 5-hydroxytryptamine receptor 2A (Homo sapiens, UniProt P28223); experiment: Tested against 5-hydroxytryptamine 2A receptor
D(3) dopamine receptor = D(3) dopamine receptor (Homo sapiens, UniProt P35462); experiment: Tested against dopamine receptor D3 using cloned human receptor expressed in CHO cells radiolabeled with [125I]iodosulpiride; type: cell-based
Outline: (§1)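 Competition binding on cloned human D2 or D3 receptors expressed in CHO cells, radiolabelled with [¹²⁵I]iodosulpride.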

[3] = molecular target: Beta-2 adrenergic receptor (Homo sapiens, UniProt P07550); experiment: Tested against Beta-2 adrenergic receptor
[4] = molecular target: 5-hydroxytryptamine receptor 1D (Homo sapiens, UniProt P28221); experiment: Tested against 5-hydroxytryptamine 1D receptor
[5] = molecular target: T1, 5-hydroxytryptamine receptor 2C (Homo sapiens, UniProt P28335); experiment: Tested against 5-hydroxytryptamine 2C receptor in experiment 2
T1 sequence (P28335 whole entry): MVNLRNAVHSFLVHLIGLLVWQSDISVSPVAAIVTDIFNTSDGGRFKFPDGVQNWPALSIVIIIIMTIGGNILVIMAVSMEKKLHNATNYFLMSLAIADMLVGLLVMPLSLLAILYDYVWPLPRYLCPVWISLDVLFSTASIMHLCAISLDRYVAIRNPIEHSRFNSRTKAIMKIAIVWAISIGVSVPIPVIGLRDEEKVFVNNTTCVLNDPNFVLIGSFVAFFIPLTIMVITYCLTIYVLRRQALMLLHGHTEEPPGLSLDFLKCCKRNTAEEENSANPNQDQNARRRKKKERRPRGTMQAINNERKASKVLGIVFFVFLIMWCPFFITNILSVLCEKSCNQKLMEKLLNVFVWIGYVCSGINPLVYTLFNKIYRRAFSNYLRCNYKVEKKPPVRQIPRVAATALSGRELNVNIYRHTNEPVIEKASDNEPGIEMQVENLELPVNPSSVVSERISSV

[6] = molecular target: Beta-1 adrenergic receptor (Homo sapiens, UniProt P08588); experiment: Tested against Beta-1 adrenergic receptor
D(1A) dopamine receptor = D(1A) dopamine receptor (Mus musculus, UniProt Q61616); experiment: Tested against dopamine receptor D1
[7] = Concentration-dependent rightward shift of the 5-HT curve yielding an apparent pA2; type: ADME
[8] = molecular target: T1, 5-hydroxytryptamine receptor 2C; experiment: Tested agains t5-hydroxytryptamine 2C receptor in experiment 1
[9] = molecular target: Serotonin 3 (5-HT3) receptor; experiment: Tested against 5-hydroxytryptamine 3 receptor in experiment 1; type: protein-complex assay
[10] = molecular target: T2, Alpha-2A adrenergic receptor (Homo sapiens, UniProt P08913); experiment: Tested against adrenergic alpha-2 receptor
T2 sequence (P08913 whole entry): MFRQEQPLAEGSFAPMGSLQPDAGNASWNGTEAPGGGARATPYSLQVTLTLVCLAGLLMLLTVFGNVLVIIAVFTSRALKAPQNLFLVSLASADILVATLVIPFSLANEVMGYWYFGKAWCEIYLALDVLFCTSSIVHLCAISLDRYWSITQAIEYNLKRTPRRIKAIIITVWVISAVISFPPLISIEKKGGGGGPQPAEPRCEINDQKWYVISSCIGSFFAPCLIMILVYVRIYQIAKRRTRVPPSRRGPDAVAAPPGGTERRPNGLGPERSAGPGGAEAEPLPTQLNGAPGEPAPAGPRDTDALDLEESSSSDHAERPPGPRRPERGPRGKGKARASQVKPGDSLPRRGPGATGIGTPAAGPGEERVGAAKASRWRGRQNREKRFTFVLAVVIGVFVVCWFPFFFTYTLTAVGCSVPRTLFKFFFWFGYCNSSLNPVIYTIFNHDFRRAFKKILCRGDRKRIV

[11] = molecular target: Serotonin 3 (5-HT3) receptor; experiment: Tested against 5-hydroxytryptamine 3 receptor in experiment 2; type: protein-complex assay
[12] = Partition coefficient (logP); type: physicochemical; conditions: octanol/water
D(2) dopamine receptor = D(2) dopamine receptor (Homo sapiens, UniProt P14416); experiment: Tested against dopamine receptor D2 using cloned human receptor expressed in CHO cells radiolabeled with [125I]iodosulpiride; type: cell-based; outline: as §1
[13] = molecular target: 5-hydroxytryptamine receptor 1E (Homo sapiens, UniProt P28566); experiment: Tested for binding affinity towards cloned human 5-hydroxytryptamine 1E receptor using [3H]5-HT as radioligand
Outline: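 Radioligand binding on the cloned human 5-HT1E receptor, labelled with [³H]-5-HT.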

[14] = Acid dissociation constant was determined; type: ADME
[15] = molecular target: T3, Alpha-1D adrenergic receptor (Rattus norvegicus, UniProt P23944); experiment: Tested against adrenergic alpha-1 receptor radiolabeled with [3H]7-methoxyprazosin
T3 sequence (P23944 whole entry): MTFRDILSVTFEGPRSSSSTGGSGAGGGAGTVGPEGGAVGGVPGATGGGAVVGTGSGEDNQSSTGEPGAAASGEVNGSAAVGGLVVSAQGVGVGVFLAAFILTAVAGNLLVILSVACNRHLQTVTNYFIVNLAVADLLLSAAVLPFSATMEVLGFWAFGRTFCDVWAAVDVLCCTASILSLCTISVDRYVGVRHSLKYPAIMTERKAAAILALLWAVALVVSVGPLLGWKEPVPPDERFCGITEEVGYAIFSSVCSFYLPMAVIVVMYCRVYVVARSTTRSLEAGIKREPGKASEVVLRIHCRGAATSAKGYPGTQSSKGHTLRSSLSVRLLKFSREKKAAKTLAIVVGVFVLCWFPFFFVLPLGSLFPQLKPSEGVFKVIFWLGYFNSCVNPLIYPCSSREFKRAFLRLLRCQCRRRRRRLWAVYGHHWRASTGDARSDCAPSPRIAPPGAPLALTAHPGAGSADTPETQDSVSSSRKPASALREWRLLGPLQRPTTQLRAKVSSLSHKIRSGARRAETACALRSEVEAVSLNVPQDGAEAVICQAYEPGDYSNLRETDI
Outline: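 α1-Adrenoceptor binding, radiolabelled with [³H]-7-methoxyprazosin.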

[16] = molecular target: T4, 5-hydroxytryptamine receptor 1A (Mus musculus, UniProt Q64264); experiment: Tested against 5-hydroxytryptamine 1A receptor
T4 sequence (Q64264 whole entry): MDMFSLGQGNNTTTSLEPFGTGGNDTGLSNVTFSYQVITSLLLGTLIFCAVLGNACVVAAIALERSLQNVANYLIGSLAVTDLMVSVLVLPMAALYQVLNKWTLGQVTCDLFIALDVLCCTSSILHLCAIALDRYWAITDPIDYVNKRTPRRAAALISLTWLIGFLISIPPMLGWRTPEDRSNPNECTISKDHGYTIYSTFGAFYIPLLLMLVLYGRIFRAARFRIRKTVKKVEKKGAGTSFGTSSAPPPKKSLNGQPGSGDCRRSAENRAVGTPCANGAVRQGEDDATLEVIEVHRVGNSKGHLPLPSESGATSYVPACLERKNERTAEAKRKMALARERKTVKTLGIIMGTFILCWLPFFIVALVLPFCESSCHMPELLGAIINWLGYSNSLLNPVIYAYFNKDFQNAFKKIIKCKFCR

Sequence of 5-hydroxytryptamine receptor 4 (O70528 whole entry): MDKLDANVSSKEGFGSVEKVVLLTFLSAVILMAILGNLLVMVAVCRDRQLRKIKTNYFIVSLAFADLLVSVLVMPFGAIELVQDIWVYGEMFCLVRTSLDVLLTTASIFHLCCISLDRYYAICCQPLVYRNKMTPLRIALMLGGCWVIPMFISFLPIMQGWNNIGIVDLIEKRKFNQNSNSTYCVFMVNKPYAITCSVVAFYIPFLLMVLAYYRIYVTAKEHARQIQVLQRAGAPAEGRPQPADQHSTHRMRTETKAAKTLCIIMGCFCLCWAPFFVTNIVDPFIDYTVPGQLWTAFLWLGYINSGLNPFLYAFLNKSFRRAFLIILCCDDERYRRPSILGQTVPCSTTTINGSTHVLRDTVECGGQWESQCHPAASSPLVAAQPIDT
Sequence of Beta-1 adrenergic receptor (P08588 whole entry): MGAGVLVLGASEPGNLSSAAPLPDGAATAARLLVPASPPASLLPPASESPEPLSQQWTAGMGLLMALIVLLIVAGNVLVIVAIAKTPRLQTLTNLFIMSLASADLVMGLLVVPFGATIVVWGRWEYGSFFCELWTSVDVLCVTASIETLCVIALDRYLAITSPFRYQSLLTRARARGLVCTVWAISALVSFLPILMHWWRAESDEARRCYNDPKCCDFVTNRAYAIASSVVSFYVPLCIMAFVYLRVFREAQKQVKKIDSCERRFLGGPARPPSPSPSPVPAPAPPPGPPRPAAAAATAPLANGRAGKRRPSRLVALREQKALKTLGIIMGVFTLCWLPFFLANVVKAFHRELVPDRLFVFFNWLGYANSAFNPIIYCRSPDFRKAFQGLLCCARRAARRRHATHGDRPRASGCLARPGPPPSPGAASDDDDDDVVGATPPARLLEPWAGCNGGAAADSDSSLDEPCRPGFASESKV
Sequence of D(3) dopamine receptor (P35462 whole entry): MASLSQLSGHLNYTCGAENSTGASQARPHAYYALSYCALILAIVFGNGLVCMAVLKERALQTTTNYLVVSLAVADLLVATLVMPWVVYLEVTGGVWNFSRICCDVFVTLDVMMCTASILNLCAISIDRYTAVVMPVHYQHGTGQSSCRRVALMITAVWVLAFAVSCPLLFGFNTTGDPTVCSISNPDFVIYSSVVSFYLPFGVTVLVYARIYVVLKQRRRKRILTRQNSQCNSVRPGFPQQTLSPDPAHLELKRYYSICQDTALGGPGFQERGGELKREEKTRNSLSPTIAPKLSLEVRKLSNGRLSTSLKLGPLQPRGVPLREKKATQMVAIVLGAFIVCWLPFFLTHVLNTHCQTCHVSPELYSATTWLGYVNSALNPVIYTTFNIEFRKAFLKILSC
Sequence of 5-hydroxytryptamine receptor 2A (P28223 whole entry): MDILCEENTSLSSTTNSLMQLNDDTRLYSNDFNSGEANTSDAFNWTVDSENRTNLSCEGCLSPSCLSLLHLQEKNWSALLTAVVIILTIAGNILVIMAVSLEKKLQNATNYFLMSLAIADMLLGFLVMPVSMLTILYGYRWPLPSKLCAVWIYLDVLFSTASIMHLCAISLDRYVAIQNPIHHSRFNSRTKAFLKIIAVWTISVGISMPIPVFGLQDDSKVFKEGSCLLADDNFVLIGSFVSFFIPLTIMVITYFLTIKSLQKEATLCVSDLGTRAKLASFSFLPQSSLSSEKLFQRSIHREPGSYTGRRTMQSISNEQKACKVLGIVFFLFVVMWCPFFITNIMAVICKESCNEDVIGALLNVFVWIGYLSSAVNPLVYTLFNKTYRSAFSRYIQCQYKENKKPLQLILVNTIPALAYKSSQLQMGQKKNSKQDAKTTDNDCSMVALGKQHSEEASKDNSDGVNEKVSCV
Sequence of 5-hydroxytryptamine receptor 1E (P28566 whole entry): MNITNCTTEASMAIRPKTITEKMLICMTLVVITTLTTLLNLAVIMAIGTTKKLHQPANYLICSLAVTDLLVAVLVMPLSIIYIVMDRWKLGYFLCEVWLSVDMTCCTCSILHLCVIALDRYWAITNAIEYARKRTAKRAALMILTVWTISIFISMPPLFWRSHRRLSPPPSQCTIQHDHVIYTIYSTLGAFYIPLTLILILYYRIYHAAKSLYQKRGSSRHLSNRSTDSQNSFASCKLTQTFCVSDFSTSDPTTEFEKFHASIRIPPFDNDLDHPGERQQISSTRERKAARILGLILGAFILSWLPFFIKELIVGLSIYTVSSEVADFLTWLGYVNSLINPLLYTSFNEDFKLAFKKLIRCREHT
Sequence of Beta-2 adrenergic receptor (P07550 whole entry): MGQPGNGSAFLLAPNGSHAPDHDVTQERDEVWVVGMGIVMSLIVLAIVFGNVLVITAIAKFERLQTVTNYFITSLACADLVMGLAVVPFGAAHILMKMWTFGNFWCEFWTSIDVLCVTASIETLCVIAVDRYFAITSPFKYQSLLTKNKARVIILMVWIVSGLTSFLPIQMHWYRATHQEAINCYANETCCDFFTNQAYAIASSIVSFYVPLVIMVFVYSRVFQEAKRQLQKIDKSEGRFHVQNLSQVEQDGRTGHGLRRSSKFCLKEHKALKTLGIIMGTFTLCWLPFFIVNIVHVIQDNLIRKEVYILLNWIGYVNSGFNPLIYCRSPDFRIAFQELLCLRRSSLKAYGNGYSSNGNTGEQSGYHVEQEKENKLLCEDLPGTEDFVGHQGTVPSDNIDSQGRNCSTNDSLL
Sequence of 5-hydroxytryptamine receptor 1D (P28221 whole entry): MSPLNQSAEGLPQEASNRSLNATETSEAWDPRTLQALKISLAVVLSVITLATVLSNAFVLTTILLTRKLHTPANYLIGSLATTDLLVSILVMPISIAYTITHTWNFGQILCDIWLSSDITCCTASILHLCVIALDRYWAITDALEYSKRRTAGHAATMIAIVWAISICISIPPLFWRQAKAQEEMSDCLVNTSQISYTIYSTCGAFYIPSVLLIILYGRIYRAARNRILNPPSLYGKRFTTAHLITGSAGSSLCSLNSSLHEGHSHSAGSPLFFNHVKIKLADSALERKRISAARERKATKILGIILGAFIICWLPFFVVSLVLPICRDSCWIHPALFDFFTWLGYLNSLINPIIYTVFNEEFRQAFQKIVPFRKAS
Sequence of D(1A) dopamine receptor (Q61616 whole entry): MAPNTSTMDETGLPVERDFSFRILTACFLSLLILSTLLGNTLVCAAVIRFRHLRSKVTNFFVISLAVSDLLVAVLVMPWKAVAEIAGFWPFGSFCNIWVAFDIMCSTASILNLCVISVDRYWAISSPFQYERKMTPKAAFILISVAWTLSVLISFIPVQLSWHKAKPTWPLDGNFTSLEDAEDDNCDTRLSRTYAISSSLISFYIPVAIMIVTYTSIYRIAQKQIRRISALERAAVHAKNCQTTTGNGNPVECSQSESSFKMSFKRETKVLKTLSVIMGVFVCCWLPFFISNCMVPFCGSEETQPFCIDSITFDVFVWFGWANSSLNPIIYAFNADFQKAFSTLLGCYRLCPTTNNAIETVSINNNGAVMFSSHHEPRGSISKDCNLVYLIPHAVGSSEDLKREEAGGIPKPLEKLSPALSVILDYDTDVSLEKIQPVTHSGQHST
Sequence of D(2) dopamine receptor (P14416 whole entry): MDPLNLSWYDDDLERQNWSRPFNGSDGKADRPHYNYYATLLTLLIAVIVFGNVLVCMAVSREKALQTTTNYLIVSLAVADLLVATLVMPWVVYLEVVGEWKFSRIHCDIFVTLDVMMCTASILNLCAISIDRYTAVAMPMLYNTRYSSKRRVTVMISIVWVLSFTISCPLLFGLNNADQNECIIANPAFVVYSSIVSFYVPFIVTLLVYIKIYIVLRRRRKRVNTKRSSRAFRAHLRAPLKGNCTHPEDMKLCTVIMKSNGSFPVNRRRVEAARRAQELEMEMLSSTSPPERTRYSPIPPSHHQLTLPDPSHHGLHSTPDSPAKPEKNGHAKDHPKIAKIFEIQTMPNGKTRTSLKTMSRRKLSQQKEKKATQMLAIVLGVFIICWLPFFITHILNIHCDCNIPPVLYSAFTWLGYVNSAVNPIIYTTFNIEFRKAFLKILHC

IC50 [1]: 0.00631 µM
SMILES: CCCCN1CCC(COC(=O)c2cccc3c2OCCO3)CC1

IC50 [1]: 0.0501 µM
SMILES: CCCCN1CCC(COC(=O)c2cccc3c2OCCCO3)CC1

IC50 [1]: 0.01 µM
SMILES: CCCCN1CCC(CNC(=O)c2cc(Cl)c(N)cc2OC)CC1

IC50 [1]: 0.0631 µM
SMILES: CCCCN1CCC(COC(=O)c2cccc3c2OCO3)CC1

IC50 [1]: 0.251 µM
SMILES: CCN(CC)CCOC(=O)c1cc(Cl)c(N)cc1OC

IC50 [1]: 0.001 µM
SMILES: CCCCN1CCC(COC(=O)c2cc(Cl)c(N)cc2OC)CC1

Ki [2]: > 1 µM | Ki (D(3) dopamine receptor): > 1 µM | Ki [3]: > 1 µM | Ki [4]: > 10 µM | Ki [5]: 0.0794 µM | Ki [6]: > 1 µM | Ki (D(1A) dopamine receptor): > 1 µM | IC50 [1]: 0.0001 µM | Ki [8]: 0.126 µM | Log Ki [9]: -6.6 | Ki [10]: > 1 µM | Log Ki [11]: -6.7 | logP [12]: 4.86 | Ki (D(2) dopamine receptor): > 10 µM | Ki [13]: > 10 µM | pKa [14]: 10.4 | Ki [15]: > 1 µM | Ki [16]: > 1 µM
SMILES: CCCCN1CCC(COC(=O)c2cc(Cl)c(N)c3c2OCCO3)CC1
pA2 [7]: 10.8

IC50 [1]: 3.16 µM
SMILES: CN1[C@@H]2CC[C@H]1C[C@@H](OC(=O)c1c[nH]c3ccccc13)C2 [TROPISETRON]
